SIRT5 block: blocks human SIRT5 desuccinylation of peptide; Q9NXA8; Purified SirT5, succinyl-peptide AMC, trypsin-coupled fluorescence; inhibition, % at 15 µM; hit rate 1.1% among 330,000; AID 652115; in the data active = inhibition above about 15%
Target sequence (Q9NXA8 whole entry, looked up): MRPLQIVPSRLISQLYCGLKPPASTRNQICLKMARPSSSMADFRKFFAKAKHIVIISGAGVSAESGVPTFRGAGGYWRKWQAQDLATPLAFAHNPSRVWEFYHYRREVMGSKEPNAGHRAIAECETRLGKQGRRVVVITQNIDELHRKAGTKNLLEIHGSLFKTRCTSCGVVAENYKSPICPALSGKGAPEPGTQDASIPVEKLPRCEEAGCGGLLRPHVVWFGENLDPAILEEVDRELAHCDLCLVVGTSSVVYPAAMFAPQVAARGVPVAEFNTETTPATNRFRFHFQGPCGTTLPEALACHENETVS
PDI inh: inhibitors of human protein disulfide isomerase; hit rate 0.052% among 350,000; PDI insulin aggregation turbidity, A650, 90 min; P07237; inhibition, % at 10 µM;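 active = mean inhibition across replicates of 30% or more, whatever share of single replicates reach that level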
GSIS activator: GLuc luminescence reporter in INS-1E cells, primary screen for activators of glucose-dependent secretion of insulin | hit rate 0.61% among 370,000 | INS-1E GLuc reporter insulin secretion, 2-3 h | activation, % at 16.6 µM | AID 743287;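 active = lowest replicate activation of at least 40%, so every replicate reaches that level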;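 also: 0% = median of neutral control wells and 100% = median of IBMX positive control wells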
S100A4 MyoIIA: blocks human S100A4 binding to myosin IIA peptide; hit rate 0.14% among 360,000; P26447; AID 652163; S100A4/TAMRA-MyoIIA peptide fluorescence polarization; inhibition, % at 10.7 µM;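 active = mean inhibition of at least 70% across replicates, with every replicate also reaching that level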
Target sequence (P26447 whole entry, looked up): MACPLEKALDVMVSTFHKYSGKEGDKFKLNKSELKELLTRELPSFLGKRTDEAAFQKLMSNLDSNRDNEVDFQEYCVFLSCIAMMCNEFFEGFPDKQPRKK
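Material: S100A4 monomer protein | Medium: HEPES pH 7.2 with CaCl2, KCl, NaCl, DTT, Triton | Reagent: Labelled myosin peptide probe, 5 nM | Doses: One dose per compound | Times: 5 min incubation before reading | Benchmarks: Neutral control DMSO, positive control TFP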
ERp5 inh: blocks human ERp5 reductase activity on insulin; Q15084; ERp5 insulin aggregation, absorbance 650 nm, 90 min; inhibition, % at 9.99 µM; hit rate 0.05% among 350,000; AID 651711;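 active = mean replicate inhibition above about 25%, with every replicate also reaching it, limit read from the data, passing the limit was not always enough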
* marks the source's active call; other numbers are inactive results; . = no result given; ! = not active in a repeat. An excerpt weighted towards active compounds, which were near 1.5% of everything screened.

SMILES	SIRT5 block	PDI inh	GSIS activator	S100A4 MyoIIA	ERp5 inh
Cc1cc(C)c2c(C)nn(-c3ccccc3)c2n1	.	0	.	.	.
COc1ccc(NC(=O)CSc2ncnc3c2sc2ccccc23)c(OC)c1	.	15	58*	.	.
CCOc1ccc2ncc(S(=O)(=O)c3ccccc3)c(N3CCN(c4ccccc4)CC3)c2c1	-2	0	21	1	3
Cc1cc(Cl)ccc1NC(=O)CSc1nnc(-c2ccncc2)n1Cc1ccco1	.	0	.	.	.
O=C1CC(=O)N(CCNc2ncc(C(F)(F)F)cc2Cl)C(=O)N1	.	-1	.	.	.
C[C@@H]1CN([C@@H](C)CO)C(=O)c2cc(-c3ccccc3)cnc2O[C@@H]1CN(C)C(=O)Nc1ccccc1F	2	.	0	59	6
C=CC[C@H](CC(=O)N(CCO)Cc1ccccc1)C(=O)N[C@@H](COC(=O)[C@H](CC=C)CC(=O)OC(C)(C)C)Cc1c[nH]c2ccccc12	27*	1	-48	1	7
CO[C@H]1CN(C)C(=O)c2ccc(NC(=O)c3ccc4c(c3)OCO4)cc2OC[C@@H](C)N(CC2CC2)C[C@H]1C	.	.	7	1	6
CC(C)(C)OC(=O)NCCCC[C@H](NC(=O)c1nc[nH]c1C(=O)NCC(=O)OCc1ccccc1)C(=O)OC(C)(C)C	24*	0	-9	2	8
Cc1cccc2[nH]c3c(N4CC=C(c5ccc(F)cc5)CC4)ncnc3c12	-3	-5	41*	-5	3
CCOC(=O)c1cc(CC)sc1NC(=O)COC(=O)c1ccccn1	-1	-5	39	0	-1
C[C@H](CO)N1C[C@H](C)[C@@H](CN(C)C)OCCCC[C@H](C)Oc2ccc(NS(=O)(=O)c3ccc(F)cc3)cc2C1=O	0	.	8	6	0
Cc1ccc(CNC(=O)COC(=O)CCC(=O)c2cccs2)cc1	19*	4	-8	-4	6
COc1cccc(S(=O)(=O)N(C)C[C@@H]2Oc3ncc(-c4cc5ccccc5o4)cc3C(=O)N([C@H](C)CO)C[C@@H]2C)c1	-1	.	13	-7	-2
O=c1[nH]c(Cc2ccc(F)cc2)nc2scc(-c3ccc(F)cc3)c12	21*	1	.	-2	-8
O=C(C[C@H]1C[C@H]2c3cc(NC(=O)Cc4ccncc4)ccc3O[C@H]2[C@H](CO)O1)NCc1ccccn1	-4	.	-12	96*	-11
Cc1cc(Br)c2c(c1)C1(OCCO1)C(=O)N2	-5	11	41*	-2	-2
CCCC(=O)Nc1ccc2c(c1)OC[C@H](C)NC[C@H](C)[C@H](OC)CN(C)C2=O	0	.	16	101*	-1
COc1ccccc1CNc1nc2cc(-c3ccc(OC)c(OC)c3)sc2c(=O)n1C	20*	-2	16	19	5
CC(C)(C)c1ccc(C2CC2C(=O)N/N=C\c2ccc[nH]2)cc1 (stereo not drawn)	.	-4	59*	4	3
CC=Cc1ccc2n(c1=O)C[C@@H]1[C@@H](CO)[C@H](C(=O)NCc3ccccc3F)N(CC)[C@H]21 (mixture of isomers)	16*	.	1	-8	-5
COc1ccc(S(=O)(=O)N(C)C[C@@H]2OCCCC[C@H](C)Oc3ccc(NC(=O)Nc4ccc(F)cc4)cc3C(=O)N([C@@H](C)CO)C[C@H]2C)cc1	13	.	-26	-19	1
CCCCc1nn2c(N)c(/C=C3\C=Nc4ccccc43)c(=O)nc2s1	.	4	-2	.	.
CC(C)NC(=O)Nc1ccc2c(c1)C(=O)N([C@@H](C)CO)C[C@@H](C)[C@@H](CN(C)Cc1ccc(Cl)c(Cl)c1)O2	5	.	-4	4	2
COc1ccc(N/C=C\C(=O)c2ccc(C)cc2)cc1OC	-2	-1	6	1	1
SMILES	SIRT5 block	PDI inh	GSIS activator	S100A4 MyoIIA	ERp5 inh
O=C(NCc1ccncc1)c1nc(-c2ccc(C(F)(F)F)cc2)no1	19*	-2	-22	5	3
COCC#Cc1ccc2c(c1)O[C@@H](CN(C)S(=O)(=O)c1cccc(F)c1)[C@@H](C)CN([C@H](C)CO)S2(=O)=O	19*!	0	8	7	-2
O=C(c1ccco1)N(Cc1ccccc1)Cc1ccccn1	5	2	46	-1	-14
C[C@@H]1CN([C@H](C)CO)C(=O)Cc2cc(NS(=O)(=O)c3cccs3)ccc2O[C@H]1CN(C)C(=O)Nc1ccc(C(F)(F)F)cc1	3	.	-2	18	.
C[C@@H]1CN([C@H](C)CO)S(=O)(=O)c2ccc(C3=CCCC3)cc2O[C@H]1CN(C)C	1	.	0	-5	-5
O=C(COc1ccccc1Cl)NCc1ccccc1	-4	-2	6	2	2
CCn1cc(C(=O)O)c(=O)c2cc(F)c(N3CCN(C(=S)NC(=O)c4cccc(C)c4)CC3)cc21	-5	3	44*	4	3
CNC[C@@H]1OCCCC[C@H](C)Oc2ccc(NC(=O)Nc3ccc(F)cc3)cc2C(=O)N([C@@H](C)CO)C[C@H]1C	5	.	2	-8	1
COCC(=O)N(C)C[C@H]1[C@H](c2ccccc2)[C@@H](CO)N1C(=O)Cc1ccncc1	20*	.	-1	6	-1
CCC(=O)N1[C@H](CO)[C@H](c2ccc(-c3ccccc3)cc2)[C@H]1CN(CC)C(C)=O	30*	.	1	11	8
CCCn1c2ccccc2c2nc3ccccc3nc21	.	3	.	.	.
CCOc1cc(C=NN2CCCCCC2)ccc1O	31*	-30	-7	-3	-10
C[C@H](CO)N1C[C@H](C)[C@@H](CN(C)S(C)(=O)=O)Oc2ccc(NC(=O)Nc3cccc4ccccc34)cc2CC1=O	3	.	.	4	-1
Cc1c(-c2ccccc2)nc(N)c(C#N)c1-c1cccnc1	3	-3	36	-4	-1
CCCCn1c(SCC(=O)c2ccc(O)c(O)c2)nc2ccsc2c1=O	.	0	.	.	.
O=C(Nc1ccccc1)[C@H]1[C@H](CO)[C@H]2Cn3c(cccc3=O)[C@@H]1N2C(=O)c1ccccc1	2	.	0	6	5
COc1ccc(C(=O)C2CCCN(S(=O)(=O)N(C)C)C2)c(C)c1 (stereo not drawn)	-1	5	0	-5	-1
COc1ccc(-c2ccc(SCC(=O)NC3CCCC3)nn2)cc1OC	0	9	80*	-6	-4
COc1ccc(C=C2C(=O)OC(C)(C)OC2=O)cc1OC	-6	-3	9	4	-13
